E-sel inducer – E-selectin induction in HUVECs, primary screen, imaging, HUVEC, immunofluorescence imaging, single point | AID 686992, 2013 | normalized: neutral wells 0, TNF-alpha wells 100 | P16581 | activation, % at 7.58 µM | hit rate 0.37% among 260,000;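 active means mean E-selectin-positive cell signal at least 10% of the positive control, reached in at least 60% of replicates, without over 20% cell loss; inconclusive means no rule given, readout overlaps actives, possibly toxicity-flagged; inactive means the rest, including those meeting only one limit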
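Assay system: HUVEC primary endothelial cells. Input: 3,000 HUVEC seeded per well. Doses: one compound dose added by pin transfer. Read-out basis: % PE-positive cells. Benchmarks: TNF-alpha high, DMSO low. Detection: immunofluorescence imaging. Buffer or medium: EGM-2, gelatin.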
SIRT5 block – SIRT5 desuccinylase inhibitors, primary screen, biochemical, fluorescence imaging, single point, set 5 | inhibition, % at 15 µM | NAD-dependent protein deacylase sirtuin-5, mitochondrial (Homo sapiens), Q9NXA8 | AID 652115, 2013 | hit rate 1.1% among 330,000 | Purified SirT5, succinyl-peptide AMC, trypsin-coupled fluorescence; in the data active means inhibition above about 15%; inconclusive means no clear call, values can overlap the other calls
Target sequence (Q9NXA8 whole entry, looked up): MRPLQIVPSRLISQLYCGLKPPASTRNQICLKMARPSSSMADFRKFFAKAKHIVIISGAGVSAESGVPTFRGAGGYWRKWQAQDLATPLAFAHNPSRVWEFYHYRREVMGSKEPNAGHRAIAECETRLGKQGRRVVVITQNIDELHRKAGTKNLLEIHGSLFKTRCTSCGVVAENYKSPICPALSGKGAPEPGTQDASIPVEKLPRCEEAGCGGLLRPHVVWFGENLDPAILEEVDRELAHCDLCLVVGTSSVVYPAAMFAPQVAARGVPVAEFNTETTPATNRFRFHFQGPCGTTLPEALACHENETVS
DENV2 CPE – inhibitors of DENV2 cytopathic effect, primary screen, cell-based, plate reader, single concentration; DENV2-infected cells, cytopathic effect rescue; CPE inhibition, % at 9.99 µM; hit rate 1.7% among 350,000; in the data active means CPE inhibition above about 20%, passing the limit was not always enough; inconclusive means no clear call, values can overlap the other calls; tested in BHK-21 cells;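 further: 0% = median of neutral control wells and 100% = median of positive control wells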
An asterisk follows results filed as active; ? = inconclusive; · = not tested or not shown; ! = not confirmed by another sample. Compounds with a hit are over-represented: about 2.8% of the library has one in this group of screens.

SMILES	E-sel inducer	SIRT5 block	DENV2 CPE
COC(=O)[C@@H]1[C@@H](CO)[C@@H]2Cn3c(ccc(C4=CCCCC4)c3=O)[C@@H]2N1Cc1cccnc1	0	-10	-6
OC[C@@H]1[C@@H](c2ccccc2)C2(CN(CC3CC3)C2)N1Cc1ccc(F)cc1	0	-2	23*
Cc1[nH]c2ccccc2c1/C=N/NC(=O)CNC(=O)COc1ccccc1	·	113*	-2
O=C(Nc1ccc(F)cc1)N1CCCCN2[C@H](C1)[C@H](c1ccc(-c3ccccc3F)cc1)[C@@H]2CO	·	18*	4
C[C@@H]1CN([C@@H](C)CO)C(=O)Cc2cc(NC(=O)Nc3ccc(F)cc3)ccc2O[C@@H]1CN(C)Cc1ccc(C(=O)O)cc1	80*	0	?
COC(=O)[C@@H](Cc1ccccc1)NC(=O)/C=C/[C@H]1O[C@@H](n2cnc3c(NC(=O)c4ccccc4)ncnc32)[C@H](O)[C@@H]1O	0	31*	5
C[C@@H]1CN([C@@H](C)CO)S(=O)(=O)c2ccc(C#CC3CC3)cc2O[C@@H]1CN(C)Cc1ccncc1	0	1	6
CO[C@@H]1CN(C)C(=O)c2cc(NC(=O)C3CCOCC3)ccc2OC[C@@H](C)N(C)C[C@@H]1C	0	-2	36*
N#Cc1cccc(-c2ccc([C@@H]3[C@@H](CO)N4CCCCN(S(=O)(=O)c5ccccc5)C[C@@H]34)cc2)c1	-1	8	-2
COC(=O)C1=C(C)N(CC(C)C)C(=S)NC1c1cccc(F)c1 (centres undefined)	1	2	56*
C[C@H]1CN([C@@H](C)CO)C(=O)c2cc(NC(=O)CCC(F)(F)F)ccc2O[C@H]1CN(C)C(=O)Nc1cccc2ccccc12	-7	8	26*
C[C@@H]1CN([C@@H](C)CO)S(=O)(=O)c2ccc(C#CC3CCCC3)cc2O[C@@H]1CN(C)C	0	7	18
O=C(C1CC1)N1CC(=O)N2[C@H](CO)[C@@H](c3ccc(C#Cc4cccc(F)c4)cc3)[C@@H]2C1	0	3	9
CO[C@H]1CN(C)C(=O)c2ccc(NC(=O)C3CC3)cc2OC[C@H](C)N(C(=O)c2ccccn2)C[C@H]1C	0	1	?
O=C(c1ccncc1)N1CC2(C1)[C@@H](c1ccccc1)[C@@H](CO)N2C(=O)CC1CC1	0	-3	-7
O=C(COC(=O)CCC(=O)c1cccs1)NCc1ccccc1	·	1	-1
COc1cccc(C#Cc2ccc([C@@H]3[C@@H](CO)N4C(=O)CN(C(C)=O)C[C@@H]34)cc2)c1	0	-1	0
CCCCCN(C(=O)CCc1cn(CCCCC)c2ccccc12)c1ccc(N(C)c2ccccn2)cc1	0	·	-16
COc1ccc2c3c([nH]c2c1)[C@@H](CO)N(C(=O)c1cccnc1)CC31CN(C(=O)NC(C)C)C1	0	11	2
COc1ccc(NC(=O)N[C@@H]2CC[C@@H](CCNS(=O)(=O)c3ccccc3F)O[C@H]2CO)cc1	0	-1	-6
COc1ccccc1CNC(=O)C[C@@H]1C[C@@H]2c3cc(N(C)C)ccc3O[C@@H]2[C@H](CO)O1	0	-3	4
O=C(O)C[C@H]1C[C@@H]2c3cc(NC(=O)Cc4ccncc4)ccc3O[C@@H]2[C@H](CO)O1	1	-4	-18
C/C=C/c1ccc([C@@H]2[C@@H](CO)N(C(C)=O)C23CN(C(=O)c2ccccc2)C3)cc1	0	-1	0
O=S(=O)(O)c1ccc(O)c2cc(Nc3ccccc3)ccc12	1	63*	-5
O=C(CCCOc1ccc(Cl)cc1Cl)NCCCn1ccnc1	4	-1	6
SMILES	E-sel inducer	SIRT5 block	DENV2 CPE
CCN(C[C@H]1N[C@@](Cc2ccccc2)(C(=O)OC)[C@H]2C(=O)N(C)C(=O)[C@@H]12)C(=O)Nc1ccc(C(F)(F)F)cc1	0	28*	-11
O=C(C1CC1)N1C[C@@H]2N[C@H](C1)C2c1ccc(-c2ccccc2F)cc1 (some centres undefined)	-1	-1	4
N=C1C=CC(=C(c2ccc(N)cc2)c2ccc(N)cc2)C=C1	39*	-1	-7
CC(C)Cn1c(N)c(C(=O)COC(=O)c2cc(-c3ccco3)nc3ccccc23)c(=O)n(C)c1=O	0	·	9
CN(C)CC(=O)N1CC2(C1)[C@H](c1ccccc1)[C@@H](CO)N2C(=O)C1CCCC1	0	-9	-1
COc1cccc(CN2[C@H](CO)[C@@H](c3ccccc3)C23CN(C(=O)C2CCC2)C3)c1	0	24*	5
CN1CCN(C(=O)C2=C[C@@H](c3ccc4c(c3)OCO4)C[C@@H](OCCCCO)O2)CC1	·	-2	4
COc1ccc(NC(=O)CNC(=O)Cc2cccc3ccccc23)cc1	1	-2	-3
O=C(CCCN1C(=O)C(=Cc2ccc3c(c2)OCO3)SC1=S)Nc1ccc(C(=O)O)c(O)c1	0	34*	-12
CO[C@@H]1CN(C)C(=O)c2ccc(NS(C)(=O)=O)cc2OC[C@H](C)N(Cc2cncnc2)C[C@@H]1C	0	1	-4
CC(C)CC#Cc1cnc2c(c1)C(=O)N([C@H](C)CO)C[C@@H](C)[C@@H](CN(C)Cc1ccccc1C(=O)O)O2	0	0	6
CO[C@H]1CN(C)C(=O)c2cc(NC(=O)c3ccccc3F)ccc2OC[C@@H](C)N(C)C[C@H]1C	0	-8	1
C[C@@H]1CN([C@@H](C)CO)C(=O)c2cc(NC(=O)Cn3cnnn3)ccc2O[C@@H]1CN(C)C(=O)Nc1ccc(F)cc1	0	4	0
C[C@@H]1CN([C@@H](C)CO)C(=O)c2cc(C3=CCCCC3)cnc2O[C@@H]1CN(C)Cc1ccncc1	0	2	-9
C[C@@H]1CCCCO[C@H](CN(C)C(=O)CCCN(C)C)[C@H](C)CN([C@@H](C)CO)C(=O)c2cc(NS(=O)(=O)c3cccs3)ccc2O1	0	-2	-12
Cc1ccc(NC(=O)CSc2nc3ncc(Cl)cc3[nH]2)c(C)c1	·	0	1

Screening data from PubChem BioAssay.
